Reference: ChEMBL document CHEMBL4196059, “Design, synthesis, and biological evaluation of stable β6.3-Helices: Discovery of non-hemolytic antibacterial peptides” (Eur J Med Chem, 2018)
The source made the active and inactive calls. No cut-off for these calls is given here.

How the values were obtained:
Candida albicans = test: Growth inhibition of Candida albicans ATCC 90028 at 32 ug/ml after 24 hrs by OD530 light-scattering microspectrophotometric method; conditions: ATCC 90028, 24 h, read-out: GI
[1] = Hemolytic activity against human RBC at 3.125 uM after 1 hr by Drabkin's assay relative to control; assay type: ADME, cell-based, Erythrocyte; conditions: human red blood cells (erythrocytes), read-out: Activity
[2] = Hemolytic activity against human RBC at 100 uM after 1 hr by Drabkin's assay relative to control; assay type: ADME, cell-based, Erythrocyte; conditions: human red blood cells (erythrocytes), read-out: Activity
[3] = Hemolytic activity against human RBC at 0.39 uM after 1 hr by Drabkin's assay relative to control; assay type: ADME, cell-based, Erythrocyte; conditions: human red blood cells (erythrocytes), read-out: Activity
[4] = Hemolytic activity against human RBC at 12.5 uM after 1 hr by Drabkin's assay relative to control; assay type: ADME, cell-based, Erythrocyte; conditions: human red blood cells (erythrocytes), read-out: Activity
Staphylococcus aureus = test: Growth inhibition of methicillin-resistant Staphylococcus aureus ATCC 43300 at 32 ug/ml after 18 hrs; assay type: functional; conditions: ATCC 43300, 18 h, read-out: GI
How it was run: (§1)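 Mid-log cultures in cation-adjusted Mueller Hinton broth were added at 5×10^5 CFU/mL to wells at a final compound concentration of 32 μg/mL. Plates stood at 37 °C for 18 h. Growth was read by OD600, and % inhibition was computed against media-only and untreated-bacteria controls.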

[5] = Hemolytic activity against human RBC at 50 uM after 1 hr by Drabkin's assay relative to control; assay type: ADME, cell-based, Erythrocyte; conditions: human red blood cells (erythrocytes), read-out: Activity
Erythrocyte = test: Hemolytic activity against human RBC after 1 hr by Drabkin's assay; assay type: ADME, cell-based
[6] = Hemolytic activity against human RBC at 1.56 uM after 1 hr by Drabkin's assay relative to control; assay type: ADME, cell-based, Erythrocyte; conditions: human red blood cells (erythrocytes), read-out: Activity
Cryptococcus neoformans = test: Growth inhibition of Cryptococcus neoformans H99 ATCC 208821 at 32 ug/ml after 24 hrs by resazurin dye-based microspectrophotometric assay; assay type: functional; conditions: var. grubii H99 ATCC 208821, 24 h, read-out: GI
How it was run: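 Yeasts were grown 3 days on YPD agar at 30 °C, suspended from five colonies and diluted in YNB broth to a final 2.5×10^3 CFU/mL. Compound at a final 32 μg/mL; incubated 24 h at 35 °C without shaking. C. albicans was read at OD530. C. neoformans was read as OD600–570 after resazurin (0.001% final) and a further 2 h at 35 °C. Fluconazole was the standard.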

[7] = Hemolytic activity against human RBC at 6.25 uM after 1 hr by Drabkin's assay relative to control; assay type: ADME, cell-based, Erythrocyte; conditions: human red blood cells (erythrocytes), read-out: Activity
Lipid bilayer = test: Induction of pore formation in POPC vesicles at 20 uM after 3 hrs by carboxyfluorescein dye leakage assay; conditions: in the assay text read “after 3 mins” for “after 3 hrs”
How it was run: (§2)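 POPC or DOPC liposomes were hydrated in 10 mM HEPES, 100 mM KCl, pH 7.4, containing 50 mM carboxyfluorescein. Size was checked by dynamic light scattering, and vesicles were used at 2.2×10^10 per mL. Peptide at 20 μM was equilibrated with vesicles for 3 min, and dye leakage was measured.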

[8] = Hemolytic activity against human RBC at 25 uM after 1 hr by Drabkin's assay relative to control; assay type: ADME, cell-based, Erythrocyte; conditions: human red blood cells (erythrocytes), read-out: Activity
Klebsiella pneumoniae = test: Growth inhibition of multidrug-resistant Klebsiella pneumoniae ATCC 700603 at 32 ug/ml after 18 hrs; assay type: functional; conditions: ATCC 700603, 18 h, read-out: GI
How it was run: as §1

Pseudomonas aeruginosa = test: Growth inhibition of Pseudomonas aeruginosa ATCC 27853 at 32 ug/ml after 18 hrs; assay type: functional; conditions: ATCC 27853, 18 h, read-out: GI
How it was run: (§3)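 Mid-log cultures were prepared as above and seeded at 5×10^5 CFU/mL with compound at a final 32 μg/mL, then held static at 37 °C for 18 h. Growth was read as OD600. Percent inhibition was calculated against media-only and bacteria-only controls on the same plate.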

[9] = Hemolytic activity against human RBC at 0.78 uM after 1 hr by Drabkin's assay relative to control; assay type: ADME, cell-based, Erythrocyte; conditions: human red blood cells (erythrocytes), read-out: Activity
Acinetobacter baumannii = test: Growth inhibition of Acinetobacter baumannii ATCC 19606 at 32 ug/ml after 18 hrs; assay type: functional; conditions: ATCC 19606 = CIP 70.34 = JCM 6841, 18 h, read-out: GI
How it was run: as §3

Escherichia coli = test: Growth inhibition of Escherichia coli ATCC 25922 at 32 ug/ml after 18 hrs; assay type: functional; conditions: ATCC 25922, 18 h, read-out: GI
How it was run: as §3

[10] = Induction of pore formation in DOPC vesicles at 20 uM after 3 hrs by carboxyfluorescein dye leakage assay; conditions: in the assay text read “after 3 mins” for “after 3 hrs”
How it was run: as §2

Structure (SMILES)	inhibition of growth at 32 µg/mL (Candida albicans)	hemolysis at 1 h, 3.125 µM [1]	hemolysis at 1 h, 100 µM [2]	hemolysis at 1 h, 0.39 µM [3]	hemolysis at 1 h, 12.5 µM [4]	inhibition of growth at 32 µg/mL (Staphylococcus aureus)	hemolysis at 1 h, 50 µM [5]	Activity (Erythrocyte)	hemolysis at 1 h, 1.56 µM [6]	inhibition of growth at 32 µg/mL (Cryptococcus neoformans)	hemolysis at 1 h, 6.25 µM [7]	Activity (Lipid bilayer)	hemolysis at 1 h, 25 µM [8]	inhibition of growth at 32 µg/mL (Klebsiella pneumoniae)	inhibition of growth at 32 µg/mL (Pseudomonas aeruginosa)	hemolysis at 1 h, 0.78 µM [9]	inhibition of growth at 32 µg/mL (Acinetobacter baumannii)	inhibition of growth at 32 µg/mL (Escherichia coli)	Activity [10]
O=CN1CCCN1C(=O)N1CCC[C@H]1C(=O)N1CCCN1C(=O)N1CCC[C@H]1C(=O)N1CCCN1C(=O)N1CCC[C@H]1C(=O)N1CCCN1C(=O)N1CCC[C@H]1C(=O)N1CCCN1C(=O)N1CCC[C@H]1C(=O)N1CCCN1C(=O)N1CCC[C@H]1C(=O)N1CCCN1C(=O)N1CCC[C@H]1C(=O)NCCO	3.52%	-0.045%	1.4%	0.023%	-0.045%	13.7%	0.4%	Dose-dependent effect	-0.049%	-8.29%	-0.29%	inactive	0.41%	5.64%	-5.12%	0.072%	6.14%	5.64%	–
O=CN1CCCN1C(=O)N1CCC[C@H]1C(=O)N1CCCN1C(=O)N1CCC[C@H]1C(=O)N1CCCN1C(=O)N1CCC[C@H]1C(=O)N1CCCN1C(=O)N1CCC[C@H]1C(=O)N1CCCN1C(=O)N1CCC[C@H]1C(=O)N1CCCN1C(=O)N1CCC[C@H]1C(=O)NCCO	5.12%	-0.55%	-0.55%	-0.12%	-0.452%	1.36%	-0.49%	Dose-dependent effect	-0.12%	-11.1%	-0.181%	inactive	0.271%	0.72%	-12.5%	-0.16%	3.07%	0.72%	–
CC(C)(C)OC(=O)[C@@H]1CCCN1C(=O)N1CCCN1C(=O)[C@@H]1CCCN1C(=O)N1CCCN1C(=O)[C@@H]1CCCN1C(=O)N1CCCN1C(=O)[C@@H]1CCCN1C(=O)N1CCCN1C(=O)[C@@H]1CCCN1C(=O)N1CCCN1C(=O)[C@@H]1CCCN1C(=O)N1CCCN1C(=O)[C@@H]1CCCN1C(=O)N1CCCN1C(=O)[C@@H]1CCCN1C(=O)N1CCCN1C(=O)[C@@H]1CCCN1C(=O)N1CCCN1C(=O)[C@@H]1CCCN1C(=O)N1CCCN1C(=O)[C@@H]1CCCN1C(=O)N1CCCN1C(=O)[C@@H]1CCCN1C(=O)N1CCCN1C(=O)[C@@H]1CCCN1C(=O)N1CCCN1C(=O)[C@@H]1CCCN1C(=O)N1CCCN1C(=O)[C@@H]1CCCN1C(=O)N1CCCN1C(=O)[C@@H]1CCCN1C(=O)N1CCCN1C(=O)OCc1ccccc1	4.41%	-0.33%	–	-0.24%	-0.33%	25.3%	-0.55%	Dose-dependent effect	-0.16%	-1.18%	-0.24%	–	-0.49%	8.57%	-0.85%	-0.2%	-19%	8.57%	inactive
O=C(O)[C@@H]1CCCN1C(=O)N1CCCN1C(=O)[C@@H]1CCCN1C(=O)N1CCCN1C(=O)[C@@H]1CCCN1C(=O)N1CCCN1C(=O)[C@@H]1CCCN1C(=O)N1CCCN1C(=O)[C@@H]1CCCN1C(=O)N1CCCN1C(=O)[C@@H]1CCCN1C(=O)N1CCCN1C(=O)[C@@H]1CCCN1C(=O)N1CCCN1C(=O)[C@@H]1CCCN1C(=O)N1CCCN1C(=O)OCc1ccccc1	2.73%	0.271%	-0.271%	-0.271%	0.181%	1.14%	-0.361%	Dose-dependent effect	-0.452%	-1.86%	-0.09%	inactive	-0.181%	4.92%	-9.17%	-0.181%	4.46%	4.92%	–
CC(C)(C)OC(=O)[C@@H]1CCCN1C(=O)N1CCCN1C(=O)[C@@H]1CCCN1C(=O)N1CCCN1C(=O)[C@@H]1CCCN1C(=O)N1CCCN1C(=O)[C@@H]1CCCN1C(=O)N1CCCN1C(=O)OCc1ccccc1	4.13%	0.181%	0%	0.08%	-0.09%	13.6%	-0.09%	Dose-dependent effect	0.361%	-0.865%	0.09%	inactive	0%	-3.42%	-8.9%	0%	30.2%	-3.42%	–
O=C(O)[C@@H]1CCCN1C(=O)N1CCCN1C(=O)[C@@H]1CCCN1C(=O)N1CCCN1C(=O)[C@@H]1CCCN1C(=O)N1CCCN1C(=O)[C@@H]1CCCN1C(=O)N1CCCN1C(=O)OCc1ccccc1	3.59%	0.452%	0.542%	0.09%	0.09%	27%	0.09%	Dose-dependent effect	0.542%	-5.78%	0.452%	inactive	-0.361%	4.23%	-6.53%	0.09%	14%	4.23%	–
